ChEMBL document CHEMBL4706573, “Synthesis and evaluation of thiophene based small molecules as potent inhibitors of Mycobacterium tuberculosis” (Eur J Med Chem, 2020)
Active and inactive are the calls of the source. No cut-off for these calls is given here.

tested on: Mycobacterium tuberculosis; assay: Antimycobacterial activity against INH-resistant Mycobacterium tuberculosis mc2497 after 10 to 14 days; type: functional, organism-based; conditions: time 10-14 day
How it was run: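 MIC99 determined in whole cells, tested in triplicate with INH as the positive control. Strains were wild-type, pMV306, pMV306-pks13 and INH-resistant mc2 497. Susceptibility was scored relative to the parental strain: S where the MIC99 was at most 2x the parental MIC99.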

Q: For `NNC(=O)c1ccncc1` [ISONIAZID], which Activity is on record?
A: inactive

Q: How did the Activity turn out when `COC(=O)c1ccsc1NC(=O)CCl` was run?
A: inactive

Q: For `CCOC(=O)c1cc(-c2ccccc2)sc1NC(=O)CBr`, which Activity is on record?
A: inactive

Q: How did the Activity turn out when `CO[C@H]1/C=C/O[C@@]2(C)Oc3c(C)c(O)c4c(O)c(c(/C=N/N5CCN(C)CC5)c(O)c4c3C2=O)NC(=O)/C(C)=C\C=C\[C@H](C)[C@H](O)[C@@H](C)[C@@H](O)[C@@H](C)[C@H](OC(C)=O)[C@@H]1C` [RIFAMPIN] was run?
A: Active

Q: For `COC(=O)c1cc(-c2ccc(C(F)(F)F)cc2)sc1NC(=O)CCl`, which Activity is on record?
A: inactive

Q: With `COC(=O)c1cc(-c2cc3ccccc3s2)sc1NC(=O)CCl` as the compound, how does the Activity read?
A: inactive

Q: With `COC(=O)c1cc(-c2cc(F)cc(F)c2)sc1NC(=O)CCl` as the compound, how does the Activity read?
A: inactive

Q: With `COC(=O)c1cc(-c2ccccc2)sc1NC(=O)CCl` as the compound, how does the Activity read?
A: inactive

Q: `COC(=O)c1cc(-c2ccc(F)cc2)sc1NC(=O)CCl` was tested. Which Activity did it give?
A: inactive

Q: With `COC(=O)c1cc(-c2cccc(F)c2)sc1NC(=O)CCl` as the compound, how does the Activity read?
A: inactive
